# SUMO1-SIM PPI = alters human SUMO1 binding to SIM partners; 360,000 compounds, 0.33% hits; P63165; inhibition, % at 20 µM; SUMO1 binding to a labelled peptide, TR-FRET, 1 h; in the data active = inhibition above about 37%
# DNMT1 inh = inhibitors of human DNMT1. 360,000 compounds, 0.83% hits. inhibition (reported as % activation of signal), % at 10 µM. P26358. DNMT1 molecular beacon, Hinp1I cleavage, fluorescence. AID 588458; in the data active = inhibition above about 50%
# Target sequence (P26358 504-1616 limits assumed): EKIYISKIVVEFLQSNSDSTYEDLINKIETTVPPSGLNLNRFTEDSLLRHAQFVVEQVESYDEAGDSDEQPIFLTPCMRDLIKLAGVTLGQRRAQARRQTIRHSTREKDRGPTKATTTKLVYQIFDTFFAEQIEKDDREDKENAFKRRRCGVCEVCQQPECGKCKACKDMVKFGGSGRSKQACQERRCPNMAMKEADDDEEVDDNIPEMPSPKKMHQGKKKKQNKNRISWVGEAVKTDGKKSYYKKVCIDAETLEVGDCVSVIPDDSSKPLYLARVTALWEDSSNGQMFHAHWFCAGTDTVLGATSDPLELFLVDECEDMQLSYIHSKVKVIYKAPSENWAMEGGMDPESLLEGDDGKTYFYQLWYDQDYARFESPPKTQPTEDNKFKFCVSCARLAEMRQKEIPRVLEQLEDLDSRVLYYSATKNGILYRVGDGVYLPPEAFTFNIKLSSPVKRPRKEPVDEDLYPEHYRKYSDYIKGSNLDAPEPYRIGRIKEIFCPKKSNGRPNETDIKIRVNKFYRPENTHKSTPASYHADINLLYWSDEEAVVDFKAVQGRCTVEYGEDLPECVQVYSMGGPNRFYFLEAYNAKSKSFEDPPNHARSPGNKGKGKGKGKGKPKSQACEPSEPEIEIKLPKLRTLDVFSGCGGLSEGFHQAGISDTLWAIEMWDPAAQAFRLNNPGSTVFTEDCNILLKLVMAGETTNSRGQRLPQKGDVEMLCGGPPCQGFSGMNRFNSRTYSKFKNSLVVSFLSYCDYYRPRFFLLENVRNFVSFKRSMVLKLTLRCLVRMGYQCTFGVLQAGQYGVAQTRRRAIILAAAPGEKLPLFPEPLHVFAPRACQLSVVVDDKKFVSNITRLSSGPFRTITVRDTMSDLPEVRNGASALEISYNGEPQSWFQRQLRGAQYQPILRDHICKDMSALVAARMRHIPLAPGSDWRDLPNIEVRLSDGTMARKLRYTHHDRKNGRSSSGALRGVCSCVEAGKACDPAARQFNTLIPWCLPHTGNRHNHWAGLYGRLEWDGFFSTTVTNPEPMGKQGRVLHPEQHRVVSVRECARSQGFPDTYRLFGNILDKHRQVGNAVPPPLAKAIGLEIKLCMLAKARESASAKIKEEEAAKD
# STEP inh = STEP (human) phosphatase inhibition; inhibition, % at 20 µM; 360,000 compounds, 0.25% hits; P54829; recombinant STEP, OMFP fluorogenic substrate, fluorescence;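 active = inhibition at 20 µM, scaled per plate between control wells, above about 37%, limit read from the data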;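 note: 0% = DMSO with enzyme and substrate and 100% = substrate only without enzyme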
#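 Also added – OMFP at 25 µM · Test system – STEP tyrosine phosphatase · Technique – FITC-channel fluorescence of OMFP product · Schedule – 20 min at room temperature, dark · Evaluation – control-normalized % inhibition with plate pattern correction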
# Rpn11 inh = inhibitors of human proteasome Rpn11. O00487. human 26S proteasome, Ub4-pepOG fluorescence polarization; 20S core pre-blocked with epoxomicin. inhibition, % at 20 µM. 360,000 compounds, 0.59% hits;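 active = inhibition at 20 µM, scaled to each plate's controls, above about 33%, limit read from the data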
# Scp-1 inhibitor = inhibitors of human Scp-1 phosphatase. Q9GZU7. Recombinant Scp1, phosphopeptide, malachite green phosphate absorbance. inhibition, % at 20 µM. 340,000 compounds, 0.88% hits. AID 493091;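 active = inhibition above about 50% at 20 µM, limit read from the data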;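 note: plate controls were DMSO wells with enzyme for no effect and wells lacking enzyme for full effect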
#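 Material – SCP-1 phosphatase catalytic domain, residues 76-261 · Buffer or medium – Acidic Tris acetate buffer with magnesium and detergent · Also added – Phospho 17-mer peptide substrate · Compound – single 20 µM dose, 1% DMSO · Times – 45 min room-temperature reaction, 5 min colour, 30 min stabiliser · Technique – Phosphate-binding colour reagent, absorbance read at 630 nm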
# LMPTP block = blocks human LMPTP phosphatase. recombinant LMPTP-A, OMFP fluorogenic substrate, fluorescence intensity. inhibition, % at 20 µM. 360,000 compounds, 0.22% hits. AID 651560;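 active = compounds that cut the enzyme signal by at least half of the control window in the single-dose screen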;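 note: plate controls were DMSO wells with enzyme plus substrate for no effect and substrate without enzyme for full effect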
#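 Buffer or medium: Bis-Tris pH 6.0, DTT, detergent; Assay system: LMPTP-A enzyme; Quantity: 0.625 nM enzyme; Detection: endpoint fluorescence intensity; Times: 50 min dark incubation at room temperature; Controls: substrate-only low control, DMSO enzyme-plus-substrate high control; Doses: single 20 µM dose; Read-out: percent inhibition versus substrate-only and uninhibited controls; Reagent: 400 µM OMFP.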
# Rpn11 confirm = Rpn11 inhibition confirmation, single concentration; shares compounds with Rpn11 inh; purified human 26S proteasome, Ub4-pepOG fluorescence polarization; proteasome pretreated with epoxomicin; inhibition, % at 20 µM; 1,900 compounds, 29% hits; AID 602318
# MMP-2 inh = counter-screen for RPN11 inhibitors: inhibition of human MMP-2; shares compounds with Rpn11 inh; recombinant MMP-2, FRET peptide cleavage fluorescence; inhibition, % at 20 µM; 1,900 compounds, 4% hits;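 note: human MMP-2 activated beforehand with APMA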
# Thrombin inh = thrombin (bovine) inhibition counter-screen; shares compounds with Rpn11 inh; bovine thrombin cleavage of Ub4-pepOG, fluorescence polarization; inhibition, % at 20 µM; 1,900 compounds, 13% hits; AID 602333;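 active = mean inhibition at least 40% at 20 µM, or signal 3 deviations below plate average, so some actives read negative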;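 note: plate controls were thrombin with DMSO for no effect and buffer wells lacking thrombin for full effect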
# Numbers without * were called inactive; · = no result given; + = active, no number; ! = not confirmed by another sample. In the library only some 2.3% were active in any assay of this set; here they are far more common. Cut-off read from the data, not from the text of the source, unless noted: active = inhibition above about 40%; inactive = the rest.
SMILES,SUMO1-SIM PPI,DNMT1 inh,STEP inh,Rpn11 inh,Scp-1 inhibitor,LMPTP block,Rpn11 confirm,MMP-2 inh,Thrombin inh
NC1=NC[C@H](Cc2ccccc2)N1CCCCC1CCCCC1,-51,25,3,-9,14,0,·,·,·
CN1/C(=C/C(=O)c2nc(S(C)(=O)=O)ncc2Cl)C(C)(C)c2ccccc21,-12,1,1,49*,-11,1,2,-18,11
O=C(CN1CCN(C(=O)c2cccs2)CC1)NC1CCCCC1,1,0,0,42*,1,-2,-9,-34,-24
O=C(/C=C/NCc1cccnc1)c1ccc(-c2ccccc2)cc1,-19,-7,2,3,-6,0,·,·,·
CCOC(=O)/C=c1\s/c(=C\c2ccc(C(F)(F)F)cc2)c(=O)n1CC(=O)NCc1ccco1,-7,10,1,49*,1,-1,36,-29,38
COc1cc(-c2nc3cccc(C)n3c2NCC2CCCO2)ccc1O (centres undefined),0,0,1,42*,-9,17,1,-30,+
Cn1c(=O)oc2cc(S(=O)(=O)Nc3cccc4c3CCCC4)ccc21,3,-1,-5,42*,-11,-1,38,20,24
O=C(NCc1ccc(F)cc1)c1cccc2c1C(=O)c1ccc(N3CCOCC3)cc1S2(=O)=O,-87,3,-1,45*,2,1,54*,-11,30
O=C(NCc1ccco1)c1nn2c(C(F)(F)F)cc(-c3cccs3)nc2c1Br,7,8,-4,-5,11,2,·,·,·
Cc1ccc(C(=O)N=c2sccn2C)cc1S(=O)(=O)N1CCOCC1,6,0,-9,68*,10,-1,1,30,14
CCOc1ccc(N2CC(C(=O)Nc3cc(OCC)c(N4CCOCC4)cc3OCC)CC2=O)cc1 (centres undefined),1,5,2,-6,15,1,·,·,·
O=S(=O)(c1cnc[nH]1)N1CCN(C(c2ccc(F)cc2)c2ccc(F)cc2)CC1,-2,2,1,-3,-5,1,·,·,·
COc1ccc(C(=O)CSc2nnc(NC(=O)C3CC(=O)N(c4ccccc4)C3)s2)cc1 (centres undefined),-1,6,4,44*,17,1,13,2,-4
COc1ccc(/C=C2\Sc3ccc(C(=O)NCCN4CCCCCC4)cc3N(C)C2=O)cc1,-50,18,7,42*,0,5,40,-82,31
CCc1cc(C(=O)N2CCN(S(=O)(=O)c3cc(C)ccc3C)CC2)sc1C,1,2,1,4,-15,3,·,·,·
Cc1ccc(CN(C(=O)c2csnn2)C(C(=O)NC2CCCC2)c2ccccn2)cc1 (centres undefined),-1,3,1,48*,-1,-2,-23,-39,-20
CCCCc1ccc(S(=O)(=O)NC(=O)C2(C)CCN2C(=O)CCc2cccs2)cc1 (centres undefined),9,-1,1,0,·,-1,·,·,·
O=C(C[C@H]1C[C@H](C(=O)N2CCCCC2)[C@@]2(CCc3ccccc3)c3[nH]c4cc(-c5ccco5)ccc4c3CCN2C1=O)NCCN1CCOCC1,-1,-36,3,43*,4,-2,1,3,-2
COc1ccc(-c2ccc3c(c2)S(=O)(=O)c2cccc(C(=O)N4CCN(c5c(Cl)cncc5Cl)CC4)c2C3=O)cc1OC,-21,-8,3,76*,11,3,43*,-13,17
COc1cc(/C=c2\sc3n(c2=O)C(c2ccccc2)C(c2ccccc2)=NN=3)ccc1O (centres undefined),-12,-12,7,43*,-8,1,23,20,19
Cc1ccc(NC(=O)CSc2nnc(NC3CC3)s2)cc1S(=O)(=O)N1CCOCC1,5,3,-2,-2,·,-2,·,·,·
COc1ccc(Cn2nnnc2C(c2cccs2)N2CCN(c3ccccc3)CC2)cc1 (centres undefined),-2,-7,3,-4,-1,2,·,·,·
COc1cccc(-n2c(SCC(N)=O)nc3ccccc3c2=O)c1,-1,2,-2,66*,-7,-1,56*,-4,19
CSc1ccc(/C=C/C(=O)c2c(O)cc(C)oc2=O)cc1,-3,4,-1,53*,-11,2,70*,-11,131*
COc1c(C=O)c2c(c(OC)c1OC)-c1ccc(OC)c(=O)cc1C(NC(C)=O)CC2 (centres undefined),-17,1,3,0,-5,-1,·,·,·
SMILES,SUMO1-SIM PPI,DNMT1 inh,STEP inh,Rpn11 inh,Scp-1 inhibitor,LMPTP block,Rpn11 confirm,MMP-2 inh,Thrombin inh
Cc1cccc(N2CCN(C(=O)C3CCCCC3)CC2)c1C,-3,-2,1,8,-11,1,·,·,·
CN1CCN(S(=O)(=O)c2ccc3c(c2)oc(=O)n3C)CC1,-4,0,-4,61*,-2,-1,18,-33,11
COc1ccc(C2=Nc3ccccc3NC(=O)C2N(CCc2ccccc2)C(=O)c2cccs2)cc1 (centres undefined),-6,6,-3,3,·,1,·,·,·
COCCn1c(SCC(=O)NC2CCCCC2)nnc1-c1ccncc1,2,2,-5,0,2,-1,·,·,·
CCc1cc(Cn2nc(-c3ccccc3)cc2C(=O)NCc2cccc(Br)c2)on1,0,-10,-1,-1,-13,8,·,·,·
Cc1ccccc1-n1c(-c2ccc(Cl)cc2)cnc1SCC(=O)NC1CCS(=O)(=O)C1 (centres undefined),1,-4,0,-6,-8,0,·,·,·
O=C(c1ccc(Cl)cc1)c1cn[nH]c1-c1ccccc1O,-1,-2,0,+,-9,0,-3,0,5
O=C(CSc1nc2ccccc2s1)c1cc2ccccc2o1,-14,-5,3,56*,-9,5,29,20,15
Cn1ccc2cc3c(cc21)CCN3C(=O)Nc1cccnc1,-6,-10,2,91*,4,46,23,-362,-6

# Bioassay records as filed in PubChem.
